{
  "source": "ChEMBL document CHEMBL1926614",
  "about": "“Substituted thiazoles V. synthesis and antitumor activity of novel thiazolo[2,3-b]quinazoline and pyrido[4,3-d]thiazolo[3,2-a]pyrimidine analogues” (2012)",
  "type_in_all_cases": "functional",
  "key": {"MDA-MB-435": {"tested_on": "MDA-MB-435", "assay": "Growth inhibition of human MDA-MB-435 cells at 10 uM after 48 hrs by coulter counting", "how_it_was_run": "(§1)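 Single-dose primary screen across the full NCI 60-cell-line panel. Stocks were made in DMSO and diluted in PBS to a final DMSO below 1%. Cultures at 6 × 10⁴ cells/ml were run in duplicate wells alongside PBS/DMSO vehicle controls at 37 °C in humidified 5% CO₂. Data were expressed as percent growth of treated cells.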"}, "[1]": {"assay": "Cytotoxicity against human CNS cancer cells after 48 hrs by coulter counting", "conditions": "Cancer cell lines", "how_it_was_run": "(§2)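 NCI 60-cell-line panel covering nine tumour subpanels, tested over a 5-log dose range. Compounds were dissolved in DMSO and diluted in phosphate-buffered saline to a final DMSO below 1%. Wells held 6 × 10⁴ cells/ml and were run in duplicate. Controls contained PBS and DMSO at matching dilutions. Incubation was at 37 °C in humidified 5% CO₂. GI₅₀, TGI and LC₅₀ were reported.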"}, "HL-60(TB)": {"tested_on": "HL-60(TB)", "assay": "Growth inhibition of human HL-60(TB) cells at 10 uM after 48 hrs by coulter counting", "conditions": "HL-60, 48 h, read-out: GI", "how_it_was_run": "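Test compound was dissolved in DMSO and diluted in phosphate-buffered saline to a final DMSO level below 1%. Dilutions were plated in duplicate with cell culture at 6 × 10⁴ cells/ml. Vehicle controls held PBS and DMSO at matching dilutions. Incubation was at 37 °C, humidified, under 5% CO₂. Data were reported as percent growth of treated cells.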"}, "A549": {"tested_on": "A549", "assay": "Growth inhibition of human A549 cells at 10 uM after 48 hrs by coulter counting", "conditions": "A549, 48 h, read-out: GI", "how_it_was_run": "as §1"}, "CAKI-1": {"tested_on": "CAKI-1", "assay": "Growth inhibition of human Caki1 cells at 10 uM after 48 hrs by coulter counting", "how_it_was_run": "as §1"}, "RPMI-8226": {"tested_on": "RPMI-8226", "assay": "Growth inhibition of human RPMI8226 cells at 10 uM after 48 hrs by coulter counting", "how_it_was_run": "as §1"}, "[2]": {"assay": "Cytotoxicity against human breast cancer cells after 48 hrs by coulter counting", "conditions": "Cancer cell lines; for CC50: read-out: LC50 (the source's name)", "how_it_was_run": "as §2"}, "BT-549": {"tested_on": "BT-549", "assay": "Growth inhibition of human BT549 cells at 10 uM after 48 hrs by coulter counting", "conditions": "BT-549, 48 h, read-out: GI", "how_it_was_run": "as §1"}, "T47D": {"tested_on": "T47D", "assay": "Growth inhibition of human T47D cells at 10 uM after 48 hrs by coulter counting", "conditions": "read-out: GI", "how_it_was_run": "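Single-dose screen in the NCI 60 human tumor cell line panel (nine subpanels). Compounds dissolved in DMSO and diluted in phosphate buffered saline, keeping final DMSO below 1%. Added in duplicate wells to cells at 6 × 10⁴ cells/ml. Controls held PBS and DMSO at matching dilutions. Incubated at 37 °C, humidified, 5% CO₂. Reported as percent growth of treated cells.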"}, "NSCLC": {"tested_on": "NSCLC", "assay": "Cytotoxicity against human NSCLC cells after 48 hrs by coulter counting", "conditions": "for CC50: read-out: LC50 (the source's name)", "how_it_was_run": "as §2"}, "HT-29": {"tested_on": "HT-29", "assay": "Growth inhibition of human HT-29 cells at 10 uM after 48 hrs by coulter counting", "how_it_was_run": "as §1"}, "LOX IMVI": {"tested_on": "LOX IMVI", "assay": "Growth inhibition of human LOXIMVI cells at 10 uM after 48 hrs by coulter counting", "how_it_was_run": "as §1"}, "[3]": {"assay": "Cytotoxicity against human prostate cancer cells after 48 hrs by coulter counting", "conditions": "Cancer cell lines", "how_it_was_run": "as §2"}, "[4]": {"assay": "Growth inhibition of human NCI-322M cells at 10 uM after 48 hrs by coulter counting", "conditions": "read-out: GI", "how_it_was_run": "as §1"}, "SNB-75": {"tested_on": "SNB-75", "assay": "Growth inhibition of human SNB75 cells at 10 uM after 48 hrs by coulter counting", "conditions": "SNB-75, 48 h, read-out: GI", "how_it_was_run": "as §1"}, "KM12": {"tested_on": "KM12", "assay": "Growth inhibition of human KM12 cells at 10 uM after 48 hrs by coulter counting", "how_it_was_run": "as §1"}},
  "note": "Calls of active or inactive are those of the source. The rule behind the calls is not given here.",
  "data": [
    {"smiles": "CCN1CC2=C(N=C3SC=CN3C2c2ccc(OC)cc2)/C(=C/c2ccc(OC)cc2)C1", "note": "(configuration not stated)", "values": [
      {"measurement": "growth inhibition (GI)", "setting": "MDA-MB-435", "result": "Active"},
      {"measurement": "GI50", "setting": "[1]", "result": 4.7, "unit": "µM"},
      {"measurement": "LC50", "setting": "[1]", "result": 68.2, "unit": "µM"},
      {"measurement": "TGI", "setting": "[1]", "result": 9.4, "unit": "µM"},
      {"measurement": "inhibition of growth at 10 µM", "setting": "HL-60(TB)", "result": 84, "unit": "%"},
      {"measurement": "inhibition of growth at 10 µM", "setting": "A549", "result": 66.3, "unit": "%"},
      {"measurement": "inhibition of growth at 10 µM", "setting": "CAKI-1; CAKI-1, 48 h, read-out: GI", "result": 78.3, "unit": "%"},
      {"measurement": "growth inhibition (GI)", "setting": "RPMI-8226", "result": "Active"},
      {"measurement": "GI50", "setting": "[2]", "result": 2.5, "unit": "µM"},
      {"measurement": "TGI", "setting": "[2]", "result": 8, "unit": "µM"},
      {"measurement": "CC50", "setting": "[2]", "result": 73.4, "unit": "µM"},
      {"measurement": "inhibition of growth at 10 µM", "setting": "BT-549", "result": 55.2, "unit": "%"},
      {"measurement": "inhibition of growth at 10 µM", "setting": "T47D", "result": 24.4, "unit": "%"},
      {"measurement": "GI50", "setting": "NSCLC", "result": 2.5, "unit": "µM"},
      {"measurement": "TGI", "setting": "NSCLC", "result": 18.3, "unit": "µM"},
      {"measurement": "CC50", "setting": "NSCLC", "result": 64.9, "unit": "µM"},
      {"measurement": "growth inhibition (GI)", "setting": "HT-29", "result": "Active"},
      {"measurement": "growth inhibition (GI)", "setting": "LOX IMVI", "result": "Active"},
      {"measurement": "GI50", "setting": "[3]", "result": 2.8, "unit": "µM"},
      {"measurement": "LC50 (concentration killing 50% of cells)", "setting": "[3]", "result": 68.1, "unit": "µM"},
      {"measurement": "TGI", "setting": "[3]", "result": 43.9, "unit": "µM"},
      {"measurement": "inhibition of growth at 10 µM", "setting": "[4]", "result": 29, "unit": "%"},
      {"measurement": "inhibition of growth at 10 µM", "setting": "SNB-75", "result": 22.3, "unit": "%"},
      {"measurement": "growth inhibition (GI)", "setting": "KM12", "result": "Active"}
    ]},
    {"smiles": "CCN1CC2=C(N=C3SC=CN3C2c2ccc(OC)c(OC)c2)/C(=C/c2ccc(OC)c(OC)c2)C1", "note": "(configuration not stated)", "values": [
      {"measurement": "growth inhibition (GI)", "setting": "MDA-MB-435", "result": "Active"},
      {"measurement": "GI50", "setting": "[1]", "result": 3.3, "unit": "µM"},
      {"measurement": "LC50", "setting": "[1]", "result": 82.8, "unit": "µM"},
      {"measurement": "TGI", "setting": "[1]", "result": 26.7, "unit": "µM"},
      {"measurement": "inhibition of growth at 10 µM", "setting": "HL-60(TB)", "result": 48.3, "unit": "%"},
      {"measurement": "inhibition of growth at 10 µM", "setting": "A549", "result": 61.1, "unit": "%"},
      {"measurement": "growth inhibition (GI)", "setting": "CAKI-1", "result": "Active"},
      {"measurement": "growth inhibition (GI)", "setting": "RPMI-8226", "result": "Active"},
      {"measurement": "GI50", "setting": "[2]", "result": 19.3, "unit": "µM"},
      {"measurement": "TGI", "setting": "[2]", "result": 43.9, "unit": "µM"},
      {"measurement": "CC50", "setting": "[2]", "result": 74.7, "unit": "µM"},
      {"measurement": "inhibition of growth at 10 µM", "setting": "BT-549", "result": "> 10", "unit": "%"},
      {"measurement": "inhibition of growth at 10 µM", "setting": "T47D", "result": "> 10", "unit": "%"},
      {"measurement": "GI50", "setting": "NSCLC", "result": 3.2, "unit": "µM"},
      {"measurement": "TGI", "setting": "NSCLC", "result": 40.1, "unit": "µM"},
      {"measurement": "CC50", "setting": "NSCLC", "result": 76.5, "unit": "µM"},
      {"measurement": "growth inhibition (GI)", "setting": "HT-29", "result": "Active"},
      {"measurement": "growth inhibition (GI)", "setting": "LOX IMVI", "result": "Active"},
      {"measurement": "GI50", "setting": "[3]", "result": 3.4, "unit": "µM"},
      {"measurement": "LC50 (concentration killing 50% of cells)", "setting": "[3]", "result": 68.4, "unit": "µM"},
      {"measurement": "TGI", "setting": "[3]", "result": 29.8, "unit": "µM"},
      {"measurement": "inhibition of growth at 10 µM", "setting": "[4]", "result": 19.1, "unit": "%"},
      {"measurement": "inhibition of growth at 10 µM", "setting": "SNB-75", "result": 71.4, "unit": "%"},
      {"measurement": "growth inhibition (GI)", "setting": "KM12", "result": "Active"}
    ]},
    {"smiles": "CCN1CC2=C(N=C3SC=C(C)N3C2c2ccc(OC)c(OC)c2)/C(=C/c2ccc(OC)c(OC)c2)C1", "note": "(configuration not stated)", "values": [
      {"measurement": "growth inhibition (GI)", "setting": "MDA-MB-435", "result": "Active"},
      {"measurement": "GI50", "setting": "[1]", "result": 5.7, "unit": "µM"},
      {"measurement": "LC50", "setting": "[1]", "result": "> 100", "unit": "µM"},
      {"measurement": "TGI", "setting": "[1]", "result": 40.1, "unit": "µM"},
      {"measurement": "inhibition of growth at 10 µM", "setting": "HL-60(TB)", "result": 72.1, "unit": "%"},
      {"measurement": "inhibition of growth at 10 µM", "setting": "A549", "result": 93.2, "unit": "%"},
      {"measurement": "growth inhibition (GI)", "setting": "CAKI-1", "result": "Active"},
      {"measurement": "growth inhibition (GI)", "setting": "RPMI-8226", "result": "Active"},
      {"measurement": "GI50", "setting": "[2]", "result": 5.7, "unit": "µM"},
      {"measurement": "TGI", "setting": "[2]", "result": 49.5, "unit": "µM"},
      {"measurement": "CC50", "setting": "[2]", "result": 68.2, "unit": "µM"},
      {"measurement": "inhibition of growth at 10 µM", "setting": "BT-549", "result": 57, "unit": "%"},
      {"measurement": "inhibition of growth at 10 µM", "setting": "T47D", "result": 26.2, "unit": "%"},
      {"measurement": "GI50", "setting": "NSCLC", "result": 3, "unit": "µM"},
      {"measurement": "TGI", "setting": "NSCLC", "result": 44.2, "unit": "µM"},
      {"measurement": "CC50", "setting": "NSCLC", "result": 86.5, "unit": "µM"},
      {"measurement": "growth inhibition (GI)", "setting": "HT-29", "result": "Active"},
      {"measurement": "growth inhibition (GI)", "setting": "LOX IMVI", "result": "Active"},
      {"measurement": "GI50", "setting": "[3]", "result": 2.8, "unit": "µM"},
      {"measurement": "LC50 (concentration killing 50% of cells)", "setting": "[3]", "result": 79.2, "unit": "µM"},
      {"measurement": "TGI", "setting": "[3]", "result": 53.4, "unit": "µM"},
      {"measurement": "inhibition of growth at 10 µM", "setting": "[4]", "result": 63.6, "unit": "%"},
      {"measurement": "inhibition of growth at 10 µM", "setting": "SNB-75", "result": 68.1, "unit": "%"},
      {"measurement": "growth inhibition (GI)", "setting": "KM12", "result": "Active"}
    ]}
  ]
}
